Experimental findings from PubChem BioAssay are described below.

Assay [1] in a line: reduced viability of SK-BR-3 breast cancer cells – cell-based, 24 h, human, pilot screen (AID 572).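 Note: compound exposure lasted between 18 and 24 h rather than exactly 24 h; 100% = carrier-treated control wells.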 The conditions noted are these: SK-BR-3 viability, CellTiter-Glo luminescence, at 10 µM, stronger effect = lower value. Background: In ATP-based viability assays light output follows the ATP content of the culture.
Assay [2] is described as follows: HUVEC growth inhibition – cell-based, human, primary screen (AID 575;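 active = viability at or below 30% in both replicate assays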;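 note: 100% = median of untreated cell wells with 0.1% DMSO on each plate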). The conditions noted are these: HUVEC proliferation, CellTiter-Glo luminescence, 72 h; at 10 µM; stronger effect = lower value. In a few lines: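 Assay system: primary human umbilical vein endothelial cells / Buffer or medium: endothelial basal medium with 2% FBS plus growth supplements / Compound dosing: one dose, 10 µM final, 0.1% DMSO / Timing: 72 h treatment at 37 °C / Signal: CTG luminescence / Benchmarks: 32 DMSO-only cell-control wells (high), 32 MePR drug-control wells (low) per plate / Plate: collagen-coated 384-well format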

Assay [3] can be described thus: H69AR cell proliferation blockers – human, duplicate replicates, primary screen (AID 580;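 active = viability at or under a set limit in both replicates, limit being median viability minus 3 SD, cut at about 48% in these data, passing the limit was not always enough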;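 note: 100% = mean luminescence of untreated wells and 0% = no signal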). The conditions noted are these: H69AR lung tumor cells viability, ATP luminescence, 72 h; at 10 µM; stronger effect = lower value.
A short description of assay [4]: MRP1 drug-resistance reversers in H69AR cells – cell-based, doxorubicin co-treatment, pilot screen (AID 601;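 active = viability loss from added drug above about 55%, and viability with drug at most 40%, in both replicates, limit read from the data, passing the limit was not always enough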). The conditions noted are these: CellTiter-Glo, 72 h, at 10 µM; for differential viability (reversal): stronger effect = higher value.
The nature of assay [5]: yeast transport mutant growth inhibition pilot in 384-well plates, post-Golgi transport modulator project (AID 636; in the data active = inhibition above about 31%). The conditions noted are these: absorbance 615 nm, about 18 h, stronger effect = higher value.
Assay [6] is described as follows: growth suppression of yeast trafficking mutant, preliminary HTS, modulators of trafficking downstream of Golgi apparatus project, 1536-format plate, OD 615 nm (AID 637; in the data active = inhibition above about 30%). The conditions noted are these: yeast transport mutant growth, absorbance 615 nm, 18 h; stronger effect = higher value.
[7] abbreviates: H69AR cells + 2 uM doxorubicin, measured here: viability with 2 uM doxorubicin, stronger effect = lower value.
The mark [8] stands for this setting: H69AR cells, compound alone cytotoxicity.

Active and inactive are the calls of the source.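 Rule for the calls, unless noted: active = viability at or below 10% of carrier control in both of two separate runs; inconclusive = viability at or below 10% in only one of the two runs; inactive = the rest.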

For orientation: viability means a read-out of living cells in per cent, often relative to untreated cells. In general, inhibition refers to the change of the read-out against control, counted positive when it falls. Regarding `COc1ccc(C(c2nnnn2C2CCCC2)N2CCC(C)CC2)c(OC)c1` (configuration not stated), the viability was 154% (inactive) in assay [1]; 91.4% (inactive) in assay [2]; 87.8% (inactive) in assay [3]; 96.7% in assay [4] (setting [7]); 87.8% in assay [4] (setting [8]). The differential viability (reversal) in assay [4] (H69AR cells + 2 uM doxorubicin) is -8.92% (inactive). Besides, the inhibition in assay [5] was -0.26% (inactive); in assay [6] it was -3.28% (inactive).

As to `COc1ccccc1CC(=O)NCC1CCCO1` (configuration not stated), the viability in assay [1] was 110% (inactive); in assay [2], 113% (inactive); in assay [3], 99% (inactive); in assay [4] (setting [7]), 90.7%; in assay [4] (setting [8]), 99%. Besides, the differential viability (reversal) in assay [4] (H69AR cells + 2 uM doxorubicin) was 8.34% (inactive). Moreover, the inhibition in assay [5] is -8.13% (inactive); in assay [6] it was -4.55% (inactive).

As for `OCCNC1=NCCN1`, the viability in assay [1] was 54% (inactive); in assay [2] it was 99.5% (inactive); in assay [3], 96.8% (inactive); in assay [4] (setting [7]), 90.7%; in assay [4] (setting [8]), 96.8%. For the same compound, the differential viability (reversal) in assay [4] (H69AR cells + 2 uM doxorubicin) is 6.17% (inactive). Further, the inhibition in assay [5] is -7.4% (inactive); in assay [6], -0.55% (inactive).

Turning to `CCOc1cc(C(=O)Nc2ncccn2)cc(OCC)c1OCC`, the viability in assay [1] is 117% (inactive); in assay [2], 105% (inactive); in assay [3] it was 87.5% (inactive); in assay [4] (setting [7]), 82.7%; in assay [4] (setting [8]), 87.5%. Besides, in assay [4] (H69AR cells + 2 uM doxorubicin), the differential viability (reversal) was 4.8% (inactive). Moreover, the inhibition in assay [5] was -2.86% (inactive); in assay [6] it was 5.08% (inactive).

For the compound `CCCCOc1ccccc1C1C(C(N)=O)=C(C)Nc2nnnn21` (configuration not stated), the viability in assay [1] was 110% (inactive); in assay [2] it was 98.3% (inactive); in assay [3] it was 93.3% (inactive); in assay [4] (setting [7]), 86.6%; in assay [4] (setting [8]), 93.3%. Besides, in assay [4] (H69AR cells + 2 uM doxorubicin), the differential viability (reversal) was 6.69% (inactive). Also, the values for the inhibition in assay [5] and in assay [6] were -3.9% (inactive) and 0.82% (inactive), respectively.

For the compound `Cc1nc(NC(=O)c2csc3ccccc23)sc1C`, the viability in assay [1] was 100% (inactive); in assay [2] it was 83% (inactive); in assay [3], 78.2% (inactive); in assay [4] (setting [7]), 81.5%; in assay [4] (setting [8]), 78.2%. Besides, the differential viability (reversal) in assay [4] (H69AR cells + 2 uM doxorubicin) was -3.3% (inactive). For the same compound, the inhibition in assay [5] is 3.84% (inactive); in assay [6] it was -2.74% (inactive).

In the case of `COc1ccc(-c2nnc(SCC(=O)Nc3sc4c(c3C#N)CCC4)n2CC2CCCO2)cc1` (configuration not stated), the viability in assay [1] is 89% (inactive); in assay [2], 97% (inactive); in assay [3], 93.8% (inactive); in assay [4] (setting [7]) it was 74.4%; in assay [4] (setting [8]), 93.8%. Besides, the differential viability (reversal) in assay [4] (H69AR cells + 2 uM doxorubicin) is 19.5% (inactive). Moreover, the values for the inhibition in assay [5] and in assay [6] were 2.43% (inactive) and -1.43% (inactive), respectively.

`CCOC(=O)c1c(N)c(C#N)nn1-c1ccccc1C(=O)OC`: the viability in assay [1] is 96% (inactive); in assay [2], 109% (inactive); in assay [3], 92.3% (inactive); in assay [4] (setting [7]), 86.2%; in assay [4] (setting [8]) it was 92.3%. For the same compound, in assay [4] (H69AR cells + 2 uM doxorubicin), the differential viability (reversal) is 6.05% (inactive). The values for the inhibition in assay [5] and in assay [6] were -5.87% (inactive) and 0.73% (inactive), respectively.

Consider `CCN1CCN(C(=O)N[C@@H](C(=O)N[C@@H]2C(=O)N3[C@@H]2SC(C)(C)[C@@H]3C(=O)O)c2ccccc2)C(=O)C1=O`, for which the viability in assay [1] was 96% (inactive); in assay [2], 84.1% (inactive); in assay [3] it was 91.5% (inactive); in assay [4] (setting [7]) it was 105%; in assay [4] (setting [8]) it was 91.5%. For the same compound, the differential viability (reversal) in assay [4] (H69AR cells + 2 uM doxorubicin) is -13.4% (inactive). In addition, the results for the inhibition in assay [5] and in assay [6] were -0.39% (inactive) and 6.33% (inactive), respectively.

On to `CCCCNC(=O)OCCNC(=O)NC`, for which the viability was 98% (inactive) in assay [1]; 95.9% (inactive) in assay [2]; 98.1% (inactive) in assay [3]; 90.7% in assay [4] (setting [7]); 98.1% in assay [4] (setting [8]). The differential viability (reversal) in assay [4] (H69AR cells + 2 uM doxorubicin) is 7.46% (inactive). The inhibition in assay [5] is -4.05% (inactive); in assay [6] it was -5.45% (inactive).

Consider `O=C(Nc1ccon1)c1cccc(S(=O)(=O)N2CCCC2)c1`, for which the viability in assay [1] is 96% (inactive); in assay [2], 99.5% (inactive); in assay [3] it was 87.8% (inactive); in assay [4] (setting [7]) it was 98.8%; in assay [4] (setting [8]) it was 87.8%. Besides, the differential viability (reversal) in assay [4] (H69AR cells + 2 uM doxorubicin) is -10.9% (inactive). Further, the inhibition in assay [5] was -2.53% (inactive); in assay [6] it was -0.55% (inactive).

For the compound `CC(C)CN(CC(C)C)C(=O)CS(=O)(=O)Cc1ccccc1`, the viability in assay [1] was 87% (inactive); in assay [2], 98.8% (inactive); in assay [3], 91.4% (inactive); in assay [4] (setting [7]), 88.2%; in assay [4] (setting [8]), 91.4%. The differential viability (reversal) in assay [4] (H69AR cells + 2 uM doxorubicin) was 3.15% (inactive). In addition, the results for the inhibition in assay [5] and in assay [6] were -5.75% (inactive) and 1.13% (inactive), respectively.

Take `Cc1c(C(=O)NCc2ccccn2)sc2nc(-c3ccc(F)cc3)cn12`: the viability in assay [1] is 119% (inactive); in assay [2] it was 89.4% (inactive); in assay [3], 95.4% (inactive); in assay [4] (setting [7]) it was 82.3%; in assay [4] (setting [8]), 95.4%. Also, the differential viability (reversal) in assay [4] (H69AR cells + 2 uM doxorubicin) was 13.1% (inactive). The inhibition is -3.12% (inactive) in assay [5] and 3.77% (inactive) in assay [6].

Turning to `CCCC1O[C@@H]2C[C@H]3[C@@H]4CCC5=CC(=O)C=C[C@]5(C)[C@H]4[C@@H](O)C[C@]3(C)[C@]2(C(=O)CO)O1` (some centres not stated), the viability in assay [1] was 109% (inactive); in assay [2] it was 82.4% (inactive); in assay [3], 79.6% (inactive); in assay [4] (setting [7]), 79.1%; in assay [4] (setting [8]) it was 79.6%. Further, in assay [4] (H69AR cells + 2 uM doxorubicin), the differential viability (reversal) was 0.52% (inactive). The inhibition in assay [5] is 1.04% (inactive); in assay [6], -3.83% (inactive).

Regarding `C=CCn1cnc2c(c1=O)c1nc3ccccc3nc1n2-c1ccc(C)cc1`, the viability in assay [1] is 105% (inactive); in assay [2] it was 97.2% (inactive); in assay [3], 86.9% (inactive); in assay [4] (setting [7]) it was 93.7%; in assay [4] (setting [8]), 86.9%. For the same compound, in assay [4] (H69AR cells + 2 uM doxorubicin), the differential viability (reversal) is -6.75% (inactive). Also, the inhibition is -5.48% (inactive) in assay [5] and -1.61% (inactive) in assay [6].

On to `CCOC(=O)c1cnc(-n2nc(C)cc2C)nc1N1CC(C)OC(C)C1` (configuration not stated), for which the viability in assay [1] was 127% (inactive); in assay [2], 105% (inactive); in assay [3], 86.1% (inactive); in assay [4] (setting [7]), 76.4%; in assay [4] (setting [8]), 86.1%. The differential viability (reversal) in assay [4] (H69AR cells + 2 uM doxorubicin) is 9.65% (inactive). For the same compound, the figures for the inhibition in assay [5] and in assay [6] were -3.47% (inactive) and 0.73% (inactive), respectively.

On to `CCN(CC)CCOC(=O)C(c1ccccc1)c1ccccc1`, for which the viability in assay [1] was 81% (inactive); in assay [2], 81.1% (inactive); in assay [3], 101% (inactive); in assay [4] (setting [7]), 93.2%; in assay [4] (setting [8]) it was 101%. Besides, the differential viability (reversal) in assay [4] (H69AR cells + 2 uM doxorubicin) is 7.5% (inactive). The figures for the inhibition in assay [5] and in assay [6] were -4.81% (inactive) and 1.67% (inactive), respectively.

For the compound `Cc1ccc(Nc2nc(N)nc(CN3CCN(Cc4ccc5c(c4)OCO5)CC3)n2)cc1`, the viability in assay [1] was 93% (inactive); in assay [2] it was 106% (inactive); in assay [3] it was 82.2% (inactive); in assay [4] (setting [7]) it was 79.7%; in assay [4] (setting [8]) it was 82.2%. Further, the differential viability (reversal) in assay [4] (H69AR cells + 2 uM doxorubicin) was 2.44% (inactive). The inhibition in assay [5] was -8.27% (inactive); in assay [6], -4.91% (inactive).

`CCOc1ccc(NC(=O)Cn2nnc(-c3ccccc3F)n2)cc1`: the viability in assay [1] was 105% (inactive); in assay [2], 100% (inactive); in assay [3], 94.6% (inactive); in assay [4] (setting [7]), 87.2%; in assay [4] (setting [8]), 94.6%. Besides, in assay [4] (H69AR cells + 2 uM doxorubicin), the differential viability (reversal) is 7.41% (inactive). Moreover, the results for the inhibition in assay [5] and in assay [6] were -4.42% (inactive) and -2.3% (inactive), respectively.
